MC4R antagonist – blocks human MC4R cAMP signaling. MC4R-expressing cells, MTII-stimulated cAMP, LANCE TR-FRET. inhibition, % at 6.5 µM. 360,000 compounds, 0.48% hits. AID 540295;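 active = inhibition above its plate's cutoff, the mean of tested wells on that plate plus 3 SD, cut at about 29% in these data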
Target sequence (P32245 whole entry, looked up): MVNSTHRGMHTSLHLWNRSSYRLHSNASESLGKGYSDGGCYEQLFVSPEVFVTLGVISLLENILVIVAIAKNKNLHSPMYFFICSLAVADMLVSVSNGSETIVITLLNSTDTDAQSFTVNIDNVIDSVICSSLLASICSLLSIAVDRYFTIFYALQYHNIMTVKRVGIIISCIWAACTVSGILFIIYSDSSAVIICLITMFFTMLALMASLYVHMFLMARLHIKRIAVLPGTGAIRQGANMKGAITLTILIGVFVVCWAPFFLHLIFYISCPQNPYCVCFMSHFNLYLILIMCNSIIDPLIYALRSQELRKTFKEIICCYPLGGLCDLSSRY
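Assay system: human MC4R-expressing U2OS cells; reagent: Melanotan II stimulation of cells; dosing: 6.5 µM single dose; timing: compound 30 min, challenge 1 h, detection 1 h; signal: TR-FRET cAMP assay; replicates: one well per compound, no replicates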
MC4R ag barr – human MC4R agonism via beta-arrestin. activation, % at 8.9 µM. P32245. AID 540308. 360,000 compounds, 0.98% hits. U2OS MC4R beta-arrestin complementation, luminescence; percent of melanotan II response, DMSO zero;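 active = activation above a per-plate cutoff, the mean activation of sample wells on that plate plus 3 SD, cut at about 8% in these data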
Tb MetRS inh – Trypanosoma brucei MetRS inhibition. purified T. brucei MetRS, ATP depletion, Kinase-Glo luminescence. inhibition, % at 11.9 µM. 360,000 compounds, 0.4% hits;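 active = inhibition above a per-plate cutoff of the control wells' mean inhibition plus 3 SD, cut at about 5.5% in these data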
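Material: parasite MetRS enzyme / Replication: singlicate, one well per compound / Signal: luminescence of leftover ATP / Schedule: 2 h aminoacylation at 25 °C after 15 min preincubation / Medium: HEPES-MgCl2-KCl buffer plus DTT, spermine, BSA, pyrophosphatase / Doses: 11.9 µM single point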
A1 inh – inhibitors of the anti-apoptotic protein A1, read as caspase activation; MEF A1-2A-BIM cells, Caspase-Glo 3/7 luminescence, 3 h; percent of clofoctol response, vehicle zero; caspase activation, % (test concentration not listed); 330,000 compounds, 0.066% hits; AID 2462;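 active = over half of replicate activation scores above 10%, or exactly half above 10 with the replicate mean above 10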
NALP3 yeast inh – inhibitors of NALP3 inflammasome in yeast; Yeast reconstituted NLRP3/ASC/caspase-1, beta-gal luminescence, 24 h; inhibition, % at 10 µM; 330,000 compounds, 0.39% hits;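 active = inhibition of 50% or more; inactive = inhibition below 50%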
NALP1 yeast inh – NALP1 inhibition; 280,000 compounds, 0.61% hits; inhibition, % at 10 µM; AID 2071; S. cerevisiae NALP1/ASC/caspase-1 growth, X-gal OD620, 72 h; in the data active = inhibition mostly above about 24%, no sharp cut-off; inactive = mostly below about 32%
cAMP nonselect – U2OS forskolin cAMP inhibition counter-screen. shares compounds with MC4R antagonist. parental U2OS, LANCE TR-FRET. inhibition, % at 6.5 µM. 1,600 compounds, 26% hits;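 active = mean inhibition over triplicates above the low-control well mean plus 3 SD, set per campaign, cut at about 13% in these data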;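 note: signal is single emission at 671 nm which falls as cellular cAMP rises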
MC4R antag conf – human MC4R cAMP antagonism confirmation; shares compounds with MC4R antagonist; MC4R-expressing cells, MTII-stimulated cAMP, TR-FRET; inhibition, % at 6.5 µM; 1,600 compounds, 27% hits; in the data active = inhibition above about 29%
Each line names hits and unclear results; the compound was inactive in the other large screens (follow-up assays come after a bar, where shown). This is a sample that favours compounds with a hit; in the whole collection about 2.5% have one here.

COc1cc(C(=O)Nc2scc(-c3ccc(C)cc3)c2C(=O)O)cc(OC)c1OC	none
CSCCC(NC(=O)c1ccc(Cl)cc1)C(=O)OCC(=O)Nc1cc(Cl)ccc1C#N (stereo not drawn)	MC4R antagonist 31.9 | cAMP nonselect 13.2 | MC4R antag conf 28.8
Cc1nc(Cl)nc(N(C)c2ccccc2)c1[N+](=O)[O-]	MC4R antagonist 36 | cAMP nonselect 22 | MC4R antag conf inactive
CSc1nc(N)c(C(=O)N(c2ccccc2)c2ccccc2)s1	none (no result: A1 inh, NALP3 yeast inh, NALP1 yeast inh)
COc1ccc(CC(=S)NCCc2ccccc2)cc1	none
CC1Cc2ccccc2N1S(=O)(=O)c1cnc(Cl)c(Br)c1 (stereo not drawn)	MC4R antagonist 29.8 | cAMP nonselect 22.5 | MC4R antag conf 38.5
C[C@H](NC(=O)c1nc[nH]c1C(=O)N[C@@H](Cc1ccccc1)C(=O)OCc1ccccc1)C(=O)OC(C)(C)C	MC4R antagonist 34 | cAMP nonselect inactive | MC4R antag conf inactive
COc1ccc(CN(C)C(=O)c2ccc(COc3ccccc3)cc2)c(OC)c1	none
CCC(=O)N(CC(=O)Nc1sc(C)c(C)c1C(N)=O)C1CCCC1	MC4R antagonist 29.4 | cAMP nonselect inactive | MC4R antag conf inactive
COC(=O)[C@H]1C[C@@]2(O)CN(S(=O)(=O)c3ccc(C)cc3)C[C@@]2(OC(=O)Nc2cccs2)C[C@H]1C(=O)OC	none (no result: A1 inh, NALP3 yeast inh, NALP1 yeast inh)
CSCCC(C(=O)NC(C)(C)C)n1c(-c2ccc3c(c2)OCO3)nc2ccccc21 (stereo not drawn)	none (no result: MC4R antagonist, MC4R ag barr, A1 inh, NALP3 yeast inh, NALP1 yeast inh)
COc1ccccc1CN(C)C(=O)c1ccc(COc2ccccc2)cc1	MC4R antagonist 31 | cAMP nonselect inactive | MC4R antag conf inactive
Cc1ccc(NC(=O)CCSc2nnc(-c3ccco3)o2)cc1	none
COc1ccc(C(=O)O)cc1S(=O)(=O)Nc1ccc2cn[nH]c2c1	none (no result: NALP1 yeast inh)
Cc1ccc(S(=O)(=O)NCC(=O)OCc2nnc(-c3ccccc3)o2)cc1C	MC4R antagonist 29 | cAMP nonselect 20 | MC4R antag conf 41
Cc1cc(Cl)c(S(=O)(=O)Nc2ccon2)cc1OCC(=O)NC1CCCCC1	none
CC(=O)c1cccc(NC(=S)NC(=O)c2ccccc2Cl)c1	MC4R antagonist 29.6 | cAMP nonselect inactive | MC4R antag conf inactive
O=C(Cn1cnc2c(nnn2Cc2ccccc2F)c1=O)N1CCN(c2ccccc2)CC1	none
O=C(c1ccc(-c2nc3ccccc3s2)s1)N1CCOCC1	none (no result: MC4R antagonist, MC4R ag barr, Tb MetRS inh)
CC(C)(C)OC(=O)CNC(=O)c1[nH]cnc1C(=O)NCC(=O)OCc1ccccc1	MC4R antagonist 41.9 | cAMP nonselect inactive | MC4R antag conf inactive
COc1ccc(C(=O)NC(=S)Nc2ccc(Cl)c(C(=O)O)c2)cc1	MC4R antagonist 30.1 | cAMP nonselect inactive | MC4R antag conf inactive
C=CCOC(=O)CCCCCCCC	none (no result: NALP1 yeast inh)
CCOC(=O)c1csc(CCNC(=O)c2ccccc2)n1	none (no result: A1 inh, NALP3 yeast inh, NALP1 yeast inh)
COc1ccccc1N1CCN(S(=O)(=O)CCNC(=O)C2CC2)CC1	none (no result: NALP1 yeast inh)
CSc1ccc(CCCCCCOC(=O)C(C)(C)C)cc1	none (no result: NALP1 yeast inh)
CC(C)(C)OC(=O)NCCCCCNC(=O)c1nc[nH]c1C(=O)NCC(=O)OCc1ccccc1	MC4R antagonist 45.7 (no result: NALP1 yeast inh) | cAMP nonselect inactive | MC4R antag conf inactive
CC(C)CCC[C@@H](C)[C@H]1CC[C@H]2[C@@H]3C(=O)C=C4C[C@@H](O)CC[C@]4(C)[C@H]3CC[C@]12C	none (no result: NALP1 yeast inh)
O=C(O)CSc1ncnc2sc(-c3ccccc3)cc12	none
O=C(COc1ccccc1)N=C1SC2CS(=O)(=O)CC2N1c1cccc(F)c1 (stereo not drawn)	none
Cc1cccc(-n2c(-c3ccoc3C)n[nH]c2=S)c1	MC4R antagonist 30 | cAMP nonselect inactive | MC4R antag conf inactive
CC(NC(=O)Nc1ccccc1Cl)c1ccc2c(c1)OCO2 (stereo not drawn)	none
O=c1ccc2cc(S(=O)(=O)N3CCN(c4ccccc4)CC3)ccc2[nH]1	none
CC(C)[C@H](CN1CCC[C@H]1CN1C(N)=NC[C@H]1C(C)C)N1C[C@@H](Cc2ccccc2)N(CCCC2CCCC2)C1=N	MC4R antagonist 29.7 (no result: NALP1 yeast inh) | cAMP nonselect inactive | MC4R antag conf inactive
O=C(c1ccc(Br)cc1)C(CN1CCOCC1)c1ccccc1 (stereo not drawn)	MC4R antagonist 41.0, NALP1 yeast inh 39.3 | cAMP nonselect inactive | MC4R antag conf inactive
COc1ccc(/C=C/C(=O)Nc2cc(C)on2)cc1	none
COc1ccc(S(=O)(=O)NNC(=O)C(=O)NNc2ccccn2)cc1	MC4R antagonist 31.4 | cAMP nonselect inactive | MC4R antag conf inactive
CC(C)OC(=O)CNc1n[nH]c(=S)[nH]c1=O	MC4R antagonist 40.8 (no result: A1 inh, NALP3 yeast inh) | cAMP nonselect inactive | MC4R antag conf inactive
Cc1ccc(CNC(=O)CN2C(=O)c3ccccc3S2(=O)=O)cc1	none
COc1cccc(C(=O)Nc2nc3ccccc3[nH]2)c1	none
CC(C)C(NC(=O)c1c(F)cccc1F)C(=O)N1CCN(c2ccccc2F)CC1 (stereo not drawn)	A1 inh inconclusive
CC1CCN(c2nc(Cl)nc(Nc3ccc([N+](=O)[O-])cc3)n2)CC1	MC4R antagonist 32.2 | cAMP nonselect inactive | MC4R antag conf 36.2
CN(C(=O)COC(=O)COc1ccc(Cl)cc1Cl)c1c(N)n(Cc2ccccc2)c(=O)[nH]c1=O	none (no result: NALP1 yeast inh)
O=C(O)c1ccccc1C(=O)c1cccc2c(Br)cccc12	MC4R antagonist active (no result: A1 inh, NALP3 yeast inh, NALP1 yeast inh) | cAMP nonselect active | MC4R antag conf active
C=CCn1c(SCC(=O)N(C)C2CCS(=O)(=O)C2)nnc1-c1ccccc1 (stereo not drawn)	none (no result: NALP1 yeast inh)
O=C(COC(=O)[C@H](Cc1ccccc1)NC(=O)c1ccco1)NC(c1ccccc1)c1ccccc1	MC4R antagonist 31.9 | cAMP nonselect 19.8 | MC4R antag conf 36.0
Cc1ccc(Cn2c(SCC(=O)N3CC(=O)Nc4ccccc43)nc3ccccc3c2=O)cc1	MC4R antagonist 29.2 | cAMP nonselect inactive | MC4R antag conf inactive
CCOc1ccccc1NC(=O)COC(=O)CNS(=O)(=O)c1ccc(C)cc1	MC4R antagonist 31 | cAMP nonselect 17 | MC4R antag conf 35
CCOCCCNCc1cc(Cl)cc(Cl)c1OCC	MC4R antagonist 31.4 | cAMP nonselect inactive | MC4R antag conf inactive
O=C(COC(=O)[C@H](Cc1ccccc1)NC(=O)c1cccs1)NC1CCCCC1	MC4R antagonist 36.9 (no result: NALP1 yeast inh) | cAMP nonselect inactive | MC4R antag conf inactive
COC(=O)c1sc(N)c(C(=O)OC)c1COC(=O)CNS(=O)(=O)c1ccc(C)c(C)c1	MC4R antagonist 32 | cAMP nonselect inactive | MC4R antag conf inactive
